Laboratory results published in ChEMBL document CHEMBL2074042, “beta-lactam antibiotics as substrates for OCTN2, an organic cation/carnitine transporter” (J Biol Chem, 2000).

How the values were obtained:
Assay type in all cases: functional, cell-based
[1] = molecular target: T1, Solute carrier family 15 member 2 (Rattus norvegicus) (UniProt Q63424); experiment: TP_TRANSPORTER: inhibition of Gly-Sar uptake (Gly-Sar: 25 uM, Cefoselis: 2500uM) in PEPT2-expressing HeLa cells; parameters: scale not given: the % may be the effect or the level left
T1 sequence (whole entry): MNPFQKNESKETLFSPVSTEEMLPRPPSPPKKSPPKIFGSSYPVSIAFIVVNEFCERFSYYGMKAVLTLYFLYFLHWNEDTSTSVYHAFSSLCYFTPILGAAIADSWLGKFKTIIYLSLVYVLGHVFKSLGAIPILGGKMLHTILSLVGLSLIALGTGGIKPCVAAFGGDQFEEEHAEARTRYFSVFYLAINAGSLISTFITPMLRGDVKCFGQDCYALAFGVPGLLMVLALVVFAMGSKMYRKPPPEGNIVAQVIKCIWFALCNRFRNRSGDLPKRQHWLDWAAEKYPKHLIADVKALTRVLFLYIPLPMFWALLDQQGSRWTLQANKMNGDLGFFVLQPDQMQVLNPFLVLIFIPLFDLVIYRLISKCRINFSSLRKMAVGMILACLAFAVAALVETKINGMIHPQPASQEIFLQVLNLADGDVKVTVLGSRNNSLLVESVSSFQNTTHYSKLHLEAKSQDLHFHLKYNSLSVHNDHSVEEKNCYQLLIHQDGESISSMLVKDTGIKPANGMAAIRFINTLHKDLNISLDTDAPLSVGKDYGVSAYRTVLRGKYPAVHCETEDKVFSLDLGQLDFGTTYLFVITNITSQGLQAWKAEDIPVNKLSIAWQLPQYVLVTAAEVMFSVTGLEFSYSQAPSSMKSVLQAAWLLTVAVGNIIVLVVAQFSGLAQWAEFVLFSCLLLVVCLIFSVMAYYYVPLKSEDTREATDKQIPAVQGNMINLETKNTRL
Procedure, shortened: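 HeLa cells expressing rat PEPT2 cDNA. [14C]glycylsarcosine (25 μM) uptake for 5 min under an inward H+ gradient in Mes/Tris buffer, pH 6.0, with test compound at 2.5 mM. Vector-cell uptake subtracted. Results as percent of control, three independent measurements, mean ± S.E.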

[2] = molecular target: T2, Solute carrier family 15 member 1 (Homo sapiens) (UniProt P46059); experiment: TP_TRANSPORTER: inhibition of Gly-Sar uptake (Gly-Sar: 50 uM, Cefoselis: 2500uM) in PEPT1-expressing HeLa cells; parameters: scale not given: the % may be the effect or the level left
T2 sequence (whole entry): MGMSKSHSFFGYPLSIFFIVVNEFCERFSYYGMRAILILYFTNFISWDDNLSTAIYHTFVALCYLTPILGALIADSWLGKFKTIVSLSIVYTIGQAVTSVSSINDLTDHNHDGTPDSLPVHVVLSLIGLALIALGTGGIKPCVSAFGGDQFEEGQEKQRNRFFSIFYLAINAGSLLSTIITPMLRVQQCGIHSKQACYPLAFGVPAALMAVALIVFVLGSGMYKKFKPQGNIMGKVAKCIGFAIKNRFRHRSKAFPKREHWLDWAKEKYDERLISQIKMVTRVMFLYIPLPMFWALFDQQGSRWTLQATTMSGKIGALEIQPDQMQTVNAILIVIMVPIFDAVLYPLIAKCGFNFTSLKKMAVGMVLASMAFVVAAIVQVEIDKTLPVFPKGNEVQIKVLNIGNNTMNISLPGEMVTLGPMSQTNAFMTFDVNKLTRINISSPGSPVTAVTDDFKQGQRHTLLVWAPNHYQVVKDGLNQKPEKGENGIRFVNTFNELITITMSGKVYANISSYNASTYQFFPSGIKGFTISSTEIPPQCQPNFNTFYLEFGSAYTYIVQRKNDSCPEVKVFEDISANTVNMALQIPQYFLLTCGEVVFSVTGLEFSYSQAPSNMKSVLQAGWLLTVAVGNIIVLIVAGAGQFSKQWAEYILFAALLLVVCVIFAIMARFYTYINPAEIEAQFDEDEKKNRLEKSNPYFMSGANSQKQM
Procedure, shortened: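 HeLa cells expressing human PEPT1 cDNA. [14C]glycylsarcosine (50 μM) uptake for 5 min in Mes/Tris buffer, pH 6.0, giving an H+ gradient, with test compound at 2.5 mM. Vector-transfected uptake subtracted. Percent of control, n=3, mean ± S.E.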

[3] = molecular target: T3, Organic cation/carnitine transporter 2 (Homo sapiens, UniProt O76082); experiment: TP_TRANSPORTER: inhibition of Carnitine uptake (Carnitine: 0.02 uM) in OCTN2-expressing HeLa cells
T3 sequence (O76082 whole entry): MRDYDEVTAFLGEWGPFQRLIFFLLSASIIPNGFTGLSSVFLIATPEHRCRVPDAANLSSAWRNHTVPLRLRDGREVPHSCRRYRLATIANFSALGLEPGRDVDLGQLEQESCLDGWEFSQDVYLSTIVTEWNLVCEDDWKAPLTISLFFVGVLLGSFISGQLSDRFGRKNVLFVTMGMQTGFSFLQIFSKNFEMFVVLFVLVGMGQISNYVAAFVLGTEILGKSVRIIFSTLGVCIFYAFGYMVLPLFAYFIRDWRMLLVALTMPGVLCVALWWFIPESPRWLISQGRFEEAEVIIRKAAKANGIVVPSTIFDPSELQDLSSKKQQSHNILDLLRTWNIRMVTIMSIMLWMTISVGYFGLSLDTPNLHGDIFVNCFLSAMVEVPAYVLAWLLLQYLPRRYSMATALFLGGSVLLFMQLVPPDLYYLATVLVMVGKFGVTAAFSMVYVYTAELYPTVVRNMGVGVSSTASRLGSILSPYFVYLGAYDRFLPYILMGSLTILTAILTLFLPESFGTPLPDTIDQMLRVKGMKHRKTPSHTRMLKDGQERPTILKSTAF

[4] = molecular target: T4, OCTN2 (organic cation/carnitine transporter 2) (Rattus norvegicus, UniProt O70594); experiment: TP_TRANSPORTER: inhibition of Carnitine uptake (Carnitine: 0.02 uM, Cefoselis: 2500 uM) in OCTN2-expressing HeLa cells; parameters: scale not given: the % may be the effect or the level left; conditions: human, probe carnitine (0.02 uM), read-out: Activity
T4 sequence (O70594 whole entry): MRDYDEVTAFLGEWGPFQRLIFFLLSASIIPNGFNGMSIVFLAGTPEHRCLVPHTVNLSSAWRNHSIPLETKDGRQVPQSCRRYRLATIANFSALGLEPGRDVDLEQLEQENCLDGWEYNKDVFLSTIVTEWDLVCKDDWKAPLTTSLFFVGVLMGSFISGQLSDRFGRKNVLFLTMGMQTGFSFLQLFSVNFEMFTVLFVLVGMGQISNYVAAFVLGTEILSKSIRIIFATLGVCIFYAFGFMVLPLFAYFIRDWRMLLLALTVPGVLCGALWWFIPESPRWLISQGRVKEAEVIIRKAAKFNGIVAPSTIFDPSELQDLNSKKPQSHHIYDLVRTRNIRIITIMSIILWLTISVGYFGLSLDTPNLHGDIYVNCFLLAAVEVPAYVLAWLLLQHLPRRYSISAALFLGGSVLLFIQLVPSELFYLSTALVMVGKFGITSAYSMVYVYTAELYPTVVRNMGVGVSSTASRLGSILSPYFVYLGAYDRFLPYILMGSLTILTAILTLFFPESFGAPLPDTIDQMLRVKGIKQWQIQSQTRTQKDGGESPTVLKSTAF
Procedure, shortened: (§1)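 HeLa cells expressed human or rat OCTN2 cDNA by vaccinia virus/T7 system. [3H]carnitine (20 nM) uptake for 30 min at room temperature in Na+-containing Hepes/Tris buffer, pH 7.5, with β-lactam at 2.5 mM. Lysate radioactivity counted. Endogenous activity from vector-only cells subtracted. Four measurements from two transfections.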

[5] = molecular target: T3, Organic cation/carnitine transporter 2; experiment: TP_TRANSPORTER: inhibition of Carnitine uptake (Carnitine: 0.02 uM, Cyclacillin: 2500 uM) in OCTN2-expressing HeLa cells
[6] = molecular target: T2, Solute carrier family 15 member 1 (Homo sapiens); experiment: TP_TRANSPORTER: inhibition of Gly-Sar uptake (Gly-Sar: 50 uM, Ceftazidime: 2500uM) in PEPT1-expressing HeLa cells
Procedure, shortened: (§2)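 HeLa cells were transfected with human PEPT1 or rat PEPT2 cDNA. [14C]glycylsarcosine uptake (50 μM for PEPT1, 25 μM for PEPT2) ran 5 min at room temperature, inward H+ gradient, 25 mM Mes/Tris pH 6.0 buffer, antibiotic 2.5 mM. Vector-cell uptake was subtracted and lysates were scintillation-counted. Mean ± S.E., three measurements.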

[7] = molecular target: T1, Solute carrier family 15 member 2 (Rattus norvegicus); experiment: TP_TRANSPORTER: inhibition of Gly-Sar uptake (Gly-Sar: 25 uM, Ceftazidime: 2500uM) in PEPT2-expressing HeLa cells; procedure, shortened: as §2
[8] = molecular target: T3, Organic cation/carnitine transporter 2; experiment: (§3) TP_TRANSPORTER: inhibition of Carnitine uptake (Carnitine: 0.02 uM, Ceftazidime: 2500 uM) in OCTN2-expressing HeLa cells
[9] = molecular target: T5, Organic cation/carnitine transporter 2 (Rattus norvegicus, UniProt O70594); experiment: as §3; conditions: human
T5 sequence (O70594 whole entry): T4 sequence (O70594 whole entry)

[10] = molecular target: T3, Organic cation/carnitine transporter 2; experiment: TP_TRANSPORTER: inhibition of Carnitine uptake (Carnitine: 0.02 uM, Cephradine: 2500 uM) in OCTN2-expressing HeLa cells
[11] = molecular target: T3, Organic cation/carnitine transporter 2; experiment: TP_TRANSPORTER: inhibition of Carnitine uptake (Carnitine: 0.02 uM, Cefixime: 2500 uM) in OCTN2-expressing HeLa cells
[12] = molecular target: T3, Organic cation/carnitine transporter 2; experiment: (§4) TP_TRANSPORTER: inhibition of Carnitine uptake (Carnitine: 0.02 uM, Cefadroxil: 2500 uM) in OCTN2-expressing HeLa cells; procedure, shortened: as §1
[13] = molecular target: T5, Organic cation/carnitine transporter 2; experiment: as §4; conditions: human; procedure, shortened: as §1

In the case of `CO/N=C(\C(=O)N[C@@H]1C(=O)N2C(C(=O)[O-])=C(C[n+]3ccc(N)n3CCO)CS[C@H]12)c1csc(N)n1` [CEFOSELIS], the Activity [1] is reported as 83%, the Activity [2] is reported as 76% and the IC50 [3] is reported as 6.4 mM. For the same molecule, the activity at 2500 µM [4] was 71%.
With `CC1(C)S[C@@H]2[C@H](NC(=O)C3(N)CCCCC3)C(=O)N2[C@H]1C(=O)O` [CYCLACILLIN] the Activity [5] was “is not an inhibitor [-]”.
`CC(C)(O/N=C(\C(=O)N[C@@H]1C(=O)N2C(C(=O)[O-])=C(C[n+]3ccccc3)CS[C@H]12)c1csc(N)n1)C(=O)O` [CEFTAZIDIME] was tested, and the Activity [6] was “is not an inhibitor [-]”, the Activity [7] was “is not an inhibitor [-]” and the Activity [8] was “is not an inhibitor [-]”. The Activity [9] was “is not an inhibitor [-]”.
With `CC1=C(C(=O)O)N2C(=O)[C@@H](NC(=O)[C@H](N)C3=CCC=CC3)[C@H]2SC1` [CEPHRADINE] the Activity [10] was “is not an inhibitor [-]”.
`C=CC1=C(C(=O)O)N2C(=O)[C@@H](NC(=O)/C(=N\OCC(=O)O)c3csc(N)n3)[C@H]2SC1` [CEFIXIME] was tested, and the Activity [11] was “is not an inhibitor [-]”.
`CC1=C(C(=O)O)N2C(=O)[C@@H](NC(=O)[C@H](N)c3ccc(O)cc3)[C@H]2SC1` [CEFADROXIL] was tested, and the Activity [12] was “is not an inhibitor [-]” and the Activity [13] was “is not an inhibitor [-]”.
